An excerpt weighted towards active compounds, which were near 3.7% of everything screened.
UPR CHOP act: apoptotic UPR (CHOP) activation | CHO-CHOP luciferase reporter, luminescence; percent of tunicamycin response over DMSO baseline | activation, % at 10 µM | 330,000 compounds, 0.34% hits | AID 449763;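 active = at 10 µM dose, activation of 40% or more, normalized to positive control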
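assay system = CHO CHOP reporter cells | amount = 500 CHO-CHOP cells per well | buffer or medium = F12 with 10% FBS | incubation = 16-18 h cell attachment, then 6 h compound exposure, 37 °C | detection = luminescence read with Steady-Glo | read-out = percent activation relative to tunicamycin control | controls = tunicamycin high control, DMSO low control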
MDM2 E3 inh: blocks human Mdm2 ubiquitin ligase activity; AID 1230; Q00987; signal enhancement, % at 5 µM; 210,000 compounds, 0.11% hits; cell-based MDM2 ubiquitination luciferase reporter, 2 h; 0 = plate control, 100 = twice control, blank-subtracted;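 active = signal enhancement of 30% or more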;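 also: luminescence tracks abundance of the self-degrading MDM2-luciferase fusion protein; higher signal means inhibition of MDM2 E3 ligase activity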
Target sequence (Q00987 whole entry, looked up, the tested form may be a part): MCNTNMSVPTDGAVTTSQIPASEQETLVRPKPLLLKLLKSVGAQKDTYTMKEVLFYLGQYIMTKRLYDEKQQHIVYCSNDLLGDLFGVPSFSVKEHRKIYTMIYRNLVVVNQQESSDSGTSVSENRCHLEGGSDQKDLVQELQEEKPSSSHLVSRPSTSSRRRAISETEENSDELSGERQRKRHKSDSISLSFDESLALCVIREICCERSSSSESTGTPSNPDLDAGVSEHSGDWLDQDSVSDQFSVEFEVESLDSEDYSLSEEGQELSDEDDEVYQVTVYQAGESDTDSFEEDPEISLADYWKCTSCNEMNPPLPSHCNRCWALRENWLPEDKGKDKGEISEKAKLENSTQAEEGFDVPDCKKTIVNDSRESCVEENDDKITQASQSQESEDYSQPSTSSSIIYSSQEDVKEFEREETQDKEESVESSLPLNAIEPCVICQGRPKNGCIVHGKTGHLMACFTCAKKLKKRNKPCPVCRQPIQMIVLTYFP
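test system = mammalian cells stably expressing self-ubiquitinating, self-degrading MDM2 E3–luciferase fusion | quantity = 2000 cells/well | incubation = cell settling 4 h, compound treatment 2 h, both 37 °C | signal = luminescence with SteadyLite reagent, 15 min at room temperature | evaluation = % enhancement relative to plate controls after blank subtraction | benchmarks = plate controls and plate blanks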
Beta2AR agonist: agonists of human beta-2 adrenergic receptor inducing internalization; P07550; Am2.2-beta2AR cells, FAP receptor internalization, flow cytometry; response, % (concentration not given with the values); 340,000 compounds, 0.43% hits; AID 504454;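 active = response above a set limit, near 3 SD of response in nonfluorescent compounds, cut at about 42% in these data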
UPR XBP1 act: adaptive UPR (XBP1) activation. 330,000 compounds, 0.33% hits. CHO-XBP1 luciferase reporter, IRE1-XBP1 UPR activation, luminescence; percent of tunicamycin response, DMSO as zero. activation, % at 20 µM. AID 463104;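 active = versus positive control, 20 µM dose yields 30% or more activation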
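Signal: luciferase luminescence; Assay system: CHO-XBP1 luciferase reporter cells; Amount: one thousand reporter cells per well; Dosing: 20 µM single concentration, DMSO 1%; Benchmarks: high control tunicamycin 10 µg/mL final, low control DMSO vehicle only; Schedule: 6 h compound exposure at 37 °C, 5% CO2; Evaluation: percent activation relative to tunicamycin reference.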
Dynein cargo inh: dynein cargo transport inhibition | z-score, hits read low | 220,000 compounds, 0.47% hits | 3617.4 mouse cells, GR-EGFP nuclear translocation imaging; test concentration mostly 20 µM; stimulated with dexamethasone, 1 µM; active compounds read low;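 active = plate z-score of nuclear minus cytoplasmic receptor signal below a set negative limit, without overly bright fluorescence or cell loss, cut at about -3.5 in these data, passing the limit was not always enough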;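 also: z-score of nuclear minus cytoplasmic ring GR-EGFP intensity difference per well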
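Buffer or medium: tet-free, stripped-serum medium; reagent: dexamethasone at 1.0 µM final, 30 min; incubation: 48 h induction, 1 h compound, 30 min dex at 37 °C; measured by: formaldehyde fixation, Hoechst nuclear stain, 10x automated fluorescence imaging; read-out: nuclear-to-cytoplasmic GR-EGFP distribution per well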
Mdm2-MdmX inh: inhibitors of human Mdm2/MdmX interaction. O15151+Q00987. SaOS-2 split-luciferase Mdm2/MdmX complementation, luminescence. inhibition, % at 8 µM. 330,000 compounds, 3% hits;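 active = inhibition of at least 50% at 8 µM in the primary screen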
Mdm2 MdmX conf: confirmation of human Mdm2/MdmX interaction inhibitors; shares compounds with Mdm2-MdmX inh; Mdm2-MdmX binding, luminescent assay; inhibition, % at 8 µM; 10,000 compounds, 55% hits; AID 489028; in the data active = inhibition above about 40%
FLuc counter: inhibits full-length luciferase, flagging false Mdm2/MdmX hits | shares compounds with Mdm2-MdmX inh | SaOS-2 full-length luciferase counterscreen, luminescence | inhibition, % at 8 µM | 6,200 compounds, 77% hits;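 active = mean inhibition at 8 µM reaching about 37%, which flags the compound as non-specific, limit read from the data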;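 also: p53-null SaOS-2 cells with luciferase driven by a doxycycline-inducible promoter; compound on cells about two nights before reading with doxycycline added after day one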
A number is an active result; - = inactive; . = not tested or not shown.

SMILES	UPR CHOP act	MDM2 E3 inh	Beta2AR agonist	UPR XBP1 act	Dynein cargo inh	Mdm2-MdmX inh	Mdm2 MdmX conf	FLuc counter
C[C@@H]1CN([C@H](C)CO)C(=O)c2cc(NS(=O)(=O)c3ccc(F)cc3)ccc2O[C@@H]1CN(C)Cc1ccc(Cl)c(Cl)c1	-	.	-	-	.	78	57	50
COc1cccc(C#Cc2c(C=O)n(C)c3ccccc23)c1	-	.	-	-	.	66	-	70
COc1ccc(N/C=C/C(=O)c2ccc(OC)c(OC)c2)cc1	-	-	-	-	-	-	.	.
COC(=O)c1ccc(CNC(=O)c2ccc(S(=O)(=O)N3CCCC(C)C3)cc2)cc1 (centres undefined)	-	.	-	-	.	-	.	.
O=C(/C=C/c1ccccc1)N1CCC(N2CCC(C(=O)N3CCOCC3)CC2)CC1	-	-	-	-	-	-	.	.
Cc1ccc(/C(O)=C2/C(=O)C(=O)N(CC(=O)O)C2c2ccc([N+](=O)[O-])cc2)cc1 (centres undefined)	-	.	-	-	.	-	.	.
CCOC(=O)COc1cc2oc(=O)cc(C)c2cc1[N+](=O)[O-]	-	-	-	-	-	-	.	.
CCCCn1c(O)c(N=NC(=O)c2ccncc2)c2cc(Br)ccc21	-	-	-	-	-	64	40	63
CCN(CC)S(=O)(=O)c1cccc(C(=O)N/N=C/c2cccc(O)c2O)c1	-	-	-	-	-	59.5	65.7	38.6
CCN(CC(=O)Nc1sc2c(c1C#N)CCC(C)C2)Cc1nc2ccccc2c(=O)[nH]1 (centres undefined)	-	-	-	-	-	-	.	.
CC(C)N(Cc1nnc(-c2ccc(Cl)cc2)o1)C(=O)c1cc2ccccc2o1	-	.	-	-	.	-	.	.
Cc1ccc(N/C(=C\C(=O)c2ccccc2)C(=O)O)cc1	-	-	-	-	-	-	.	.
COC(=O)[C@H]1[C@H]2C[C@@H]3c4[nH]c5cc(OC)ccc5c4CCN3C[C@H]2C[C@@H](OC(=O)/C=C/c2cc(OC)c(OC)c(OC)c2)[C@@H]1OC	-	.	-	-	.	64	-	70
O=C1NCCc2c1[nH]c1ccccc21	-	-	-	-	-	-	.	.
COc1ccc(Nc2ncnc3scc(-c4ccc(OC)cc4)c23)cc1	-	-	-	-	-	-	.	.
COC(=O)COc1ccc(/C=C2/SC(=O)N(CC(=O)N3CCCC3)C2=O)cc1Br	-	-	-	-	-	56	-	.
Cn1nc(-c2ccc(NCCO)c([N+](=O)[O-])c2)c2ccccc2c1=O	-	-	-	-	-	-	.	.
C=CCc1cccc(/C=N/NC(=O)C[n+]2ccccc2)c1O	-	.	-	-	.	-	.	.
CC1CN(S(=O)(=O)c2ccc(C(=O)Nc3nnc(-c4ccc5c(c4)CCCC5)o3)cc2)CC(C)O1 (centres undefined)	-	-	-	-	-	67	-	59
CC(NCCCOc1cccc2ccccc12)c1ccccc1 (centres undefined)	-	.	-	-	.	58.1	-	.
Cc1cc(=O)[nH]c2c(C)cc(S(=O)(=O)N3CCCCC3)cc12	-	.	-	-	.	70	54	89
CCOC(=O)c1ccc(N2C(=O)c3n[nH]c(C)c3C2c2ccc(OC)cc2)cc1 (centres undefined)	-	-	-	-	-	-	.	.
CCOC(=O)c1c(NC(=O)Nc2ccc(Cl)cc2)sc(C)c1C	-	-	-	-	-	-	.	.
O=C(CCN1C(=O)c2ccccc2C1=O)NCc1ccc(Cl)cc1	-	.	-	-	.	-	.	.
O=C(Nc1ccc(Oc2c(F)c(F)c(F)c(F)c2F)cc1)OC1CCN2Cc3ccccc3N=C12 (centres undefined)	-	.	101.7	-	-	68.4	-	.
SMILES	UPR CHOP act	MDM2 E3 inh	Beta2AR agonist	UPR XBP1 act	Dynein cargo inh	Mdm2-MdmX inh	Mdm2 MdmX conf	FLuc counter
Cc1ccc(C(=O)N[C@@H](C)CN2C3=NC[C@H](C(C)C)N3C[C@H]2Cc2ccc(O)cc2)cc1Br	-	.	-	-	-	-	.	.
O=C(Cn1c2ccccc2c(=O)c2ccccc21)N/N=C/c1cc([N+](=O)[O-])ccc1N1CCCCCC1	-	-	-	-	-	97	-	.
Cn1nnnc1Sc1ncnc2scc(-c3ccc4c(c3)OCO4)c12	-	.	-	-	.	71	-	.
NC(=S)N=Nc1c(O)n(Cc2ccc(Br)cc2)c2ccccc12	-	-	-	-	-	-	.	.
CC1CN(S(=O)(=O)c2ccc(C(=O)Nc3nnc(-c4ccccn4)o3)cc2)CC(C)O1 (centres undefined)	-	-	-	-	-	-	.	.
Cc1ccc(C(C)C)cc1NC(=O)Nc1ccc([N+](=O)[O-])cc1	-	.	-	-	-	89.1	81.5	41.7
Cc1cccc(CS(=O)(=O)c2ncc(Cl)c(C(=O)Nc3c(C)cccc3C)n2)c1	-	.	-	-	.	94	86	51
O=C(N/N=C1/CCCc2ccccc21)C(c1ccccc1)c1ccccc1	-	-	-	-	-	58	-	.
O=C(Nc1cccc([N+](=O)[O-])c1)c1ccc2ccccc2c1O	-	-	-	-	-	77	-	.
Cc1cc(/C=N/NC(=O)c2cccs2)c(C)n1-c1ccccc1	-	-	-	-	-	93	88	93
C/C(=N\NC(=O)c1ccc(NS(=O)(=O)c2cccs2)cc1)c1ccccn1	-	-	.	-	-	58.1	-	.
